This passage reports IC50 results from ChEMBL document CHEMBL1147441, “A new series of potent oxindole inhibitors of CDK2” (Bioorg Med Chem Lett, 2004).

Each structure is given as a SMILES string.

Assay [1] deals with Cyclin-dependent kinase 2/cyclin E (Homo sapiens, UniProt P24941). Kind of assay: In vitro inhibition of recombinant Cyclin Dependent Kinase-2/Cyclin E. The assay is classed as protein-complex assay.
The subject of a further assay is SW480. The assay can be described thus: In vitro inhibition of SW480 (human colon cancer) cell proliferation. The assay is classed as functional, cell-based. The gist of the method:
(§1)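 MTT-based proliferation assay run on tumour cells. IC50 values were taken from a single experiment.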

A further assay relates to MDA-MB-435. Kind of assay: In vitro inhibition of MDA MB 435 (human breast cancer) cell proliferation. The class given is functional, cell-based. The gist of the method: as §1

For `COc1cc[nH]c1/C=C1\C(=O)Nc2ccc(F)c(C#C[C@@H](C)O)c21`, the IC50 in assay [1] amounted to 0.021 µM; in the assay on SW480, 0.13 µM; in the assay with MDA-MB-435 it was 0.11 µM.
The like results for `COc1cc[nH]c1/C=C1\C(=O)Nc2ccc(F)c(C#C[C@@H]3C[C@@H](O)CN3)c21` were, in that order, 0.004 µM, 0.044 µM and 0.063 µM.
The matching figures for `CN[C@@H](C#Cc1c(F)ccc2c1/C(=C/c1[nH]ccc1OC)C(=O)N2)CO`: 0.004 µM, 0.08 µM and 0.3 µM.
The like results for `COc1cc[nH]c1/C=C1\C(=O)Nc2ccc(F)c(C#C[C@@H](NS(C)(=O)=O)[C@@H](C)O)c21` were, in that order, 0.045 µM, 1.19 µM and 2.62 µM.
Regarding `CN[C@H](C#Cc1c(F)ccc2c1/C(=C/c1[nH]ccc1OC)C(=O)N2)[C@@H](C)O`, the IC50 in assay [1] was 0.007 µM; in the assay on SW480, 0.14 µM; in the assay with MDA-MB-435, 0.358 µM.
The matching figures for `COc1cc[nH]c1/C=C1\C(=O)Nc2ccc(F)c(C#C[C@@H](N)CO)c21`: 0.005 µM, 0.205 µM and 0.3 µM.
Take `COc1cc[nH]c1/C=C1\C(=O)Nc2ccc(F)c(I)c21`: the IC50 in assay [1] is 1 µM; in the assay on MDA-MB-435, greater than 30 µM.
As for `COc1cc[nH]c1/C=C1\C(=O)Nc2ccc(F)c(C#CC(O)CN)c21` (stereo not given), the IC50 is 0.004 µM in assay [1], 0.11 µM with SW480 and 0.13 µM in the assay with MDA-MB-435.
Take `CCN[C@H](C#Cc1c(F)ccc2c1/C(=C/c1[nH]ccc1OC)C(=O)N2)CO`: the IC50 in assay [1] was found to be 0.021 µM; with SW480 it was 0.566 µM; with MDA-MB-435 it was 1.16 µM.
The like results for `CCN[C@H](C#Cc1c(F)ccc2c1/C(=C/c1[nH]ccc1OC)C(=O)N2)[C@@H](C)O` were, in that order, 0.018 µM, 0.549 µM and 1.07 µM.
The matching figures for `COc1cc[nH]c1/C=C1\C(=O)Nc2ccc(F)c(C#C[C@@H]3C[C@H](O)CN3)c21`: 0.005 µM, 0.09 µM and 0.11 µM.
Take `COc1cc[nH]c1/C=C1\C(=O)Nc2ccc(F)c(C#C[C@@H](O)[C@@H](N)[C@@H](C)O)c21`: the IC50 stood at 0.14 µM in the assay on SW480 and 0.4 µM in the assay with MDA-MB-435.
Turning to `COc1cc[nH]c1/C=C1\C(=O)Nc2ccc(F)c(C#C[C@H](C)O)c21`, the IC50 in assay [1] was 0.026 µM; with SW480 it was 0.4 µM; with MDA-MB-435, 0.19 µM.
The matching figures for `CNCC#Cc1c(F)ccc2c1/C(=C/c1[nH]ccc1OC)C(=O)N2`: 0.004 µM, 0.15 µM and 0.49 µM.
The like results for `COc1cc[nH]c1/C=C1\C(=O)Nc2ccc(F)c(C#C[C@@H]3CCCN3)c21` were, in that order, 0.002 µM, 0.04 µM and 0.031 µM.
The matching figures for `COc1cc[nH]c1/C=C1\C(=O)Nc2ccc(F)c(C#C[C@@H](N)[C@@H](C)O)c21`: 0.009 µM, 0.21 µM and 0.3 µM.
Take `COc1cc[nH]c1/C=C1\C(=O)Nc2ccc(F)c(C#C[C@H](CO)NCCO)c21`: the IC50 in assay [1] stood at 0.095 µM; in the assay with SW480, 0.967 µM; in the assay with MDA-MB-435, 1.27 µM.
For the compound `COc1cc[nH]c1/C=C1/C(=O)Nc2ccc(F)cc21`, the IC50 was 0.847 µM in assay [1] and greater than 30 µM in the assay on MDA-MB-435.
Regarding `COc1cc[nH]c1/C=C1\C(=O)Nc2ccc(F)c(C#CC3(O)CCOCC3)c21`, the figures for the IC50 (in assay [1]; with SW480; with MDA-MB-435) were 0.004 µM, 0.29 µM and 0.6 µM, respectively.
The like results for `CN[C@H](C#Cc1c(F)ccc2c1/C(=C/c1[nH]ccc1OC)C(=O)N2)CO` were, in that order, 0.008 µM, 0.1 µM and 0.349 µM.
The like results for `COc1cc[nH]c1/C=C1\C(=O)Nc2ccc(F)c(C#C[C@H](N)CO)c21` were, in that order, 0.003 µM, 0.27 µM and 0.32 µM.

The term IC50 denotes the concentration that gives 50% inhibition.
